# Source: PubChem
# Only some compounds are listed: those with a hit (about 3.1% of all), similar ones and a draw of the others.
# MEKK2wt PB1 HTS = raises or lowers MEK5 binding to wildtype human MEKK2 PB1 domain; hit rate 1.1% among 290,000; binding response (% of control), % at 10 µM; bead flow cytometry, Alexa488-MEK5 binding to MEKK2 WT; actives lie on both sides; in the data active means binding response below about 67% or above about 130%
# Apaf1 inhib = human Apaf-1 inhibition; reconstituted apoptosome caspase-3 activity, DEVD-Rh110 fluorescence; hit rate 0.71% among 330,000; inhibition, % at 20 µM; active means inhibition of at least 40% at 20 µM;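 further: plate controls were DMSO wells for no effect and DEVD-CHO caspase inhibitor wells for full effect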
# Target sequence (O14727 whole entry, looked up): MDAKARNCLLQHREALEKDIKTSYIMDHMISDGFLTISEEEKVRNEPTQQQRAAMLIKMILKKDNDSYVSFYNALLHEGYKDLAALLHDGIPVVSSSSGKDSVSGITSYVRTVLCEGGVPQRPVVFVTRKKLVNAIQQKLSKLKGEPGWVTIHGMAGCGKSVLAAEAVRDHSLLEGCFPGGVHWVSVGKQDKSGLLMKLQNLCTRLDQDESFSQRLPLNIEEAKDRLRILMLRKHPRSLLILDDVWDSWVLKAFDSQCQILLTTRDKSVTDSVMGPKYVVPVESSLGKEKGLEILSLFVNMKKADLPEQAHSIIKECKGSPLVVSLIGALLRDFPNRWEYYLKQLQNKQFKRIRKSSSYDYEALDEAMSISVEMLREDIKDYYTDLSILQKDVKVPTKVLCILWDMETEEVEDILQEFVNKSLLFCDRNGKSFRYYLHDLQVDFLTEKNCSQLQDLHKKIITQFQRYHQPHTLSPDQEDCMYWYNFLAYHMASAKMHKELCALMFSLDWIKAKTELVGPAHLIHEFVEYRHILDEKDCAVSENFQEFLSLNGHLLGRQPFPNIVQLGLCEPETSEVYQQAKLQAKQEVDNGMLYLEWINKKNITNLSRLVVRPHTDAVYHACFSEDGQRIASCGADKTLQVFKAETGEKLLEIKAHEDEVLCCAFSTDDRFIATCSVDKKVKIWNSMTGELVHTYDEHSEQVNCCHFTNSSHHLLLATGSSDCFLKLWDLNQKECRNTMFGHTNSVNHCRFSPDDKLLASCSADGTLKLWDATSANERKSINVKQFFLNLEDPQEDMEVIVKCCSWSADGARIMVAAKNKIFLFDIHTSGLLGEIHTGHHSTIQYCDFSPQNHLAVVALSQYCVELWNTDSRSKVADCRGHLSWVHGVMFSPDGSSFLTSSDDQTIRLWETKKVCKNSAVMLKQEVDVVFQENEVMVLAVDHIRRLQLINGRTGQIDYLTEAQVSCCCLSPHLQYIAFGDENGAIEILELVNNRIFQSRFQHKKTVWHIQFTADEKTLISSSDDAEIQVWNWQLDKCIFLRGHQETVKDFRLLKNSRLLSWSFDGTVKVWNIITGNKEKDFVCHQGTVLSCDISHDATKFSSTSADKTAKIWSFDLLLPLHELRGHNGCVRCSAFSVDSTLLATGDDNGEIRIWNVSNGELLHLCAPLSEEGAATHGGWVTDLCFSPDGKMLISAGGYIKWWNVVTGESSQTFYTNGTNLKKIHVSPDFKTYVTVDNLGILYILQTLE
#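 Assay system – apoptosome proteins · Medium – Hepes buffer, pH 7.5 · Also added – cytochrome c with DEVD-Rh110 · Timing – 30 min compound preincubation, 50 min activation, room temperature · Detection – Rh110 fluorescence, excitation 480 nm, emission 540 nm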
# MEKK3 PB1 HTS = raises or lowers MEK5 binding to the human MEKK3 PB1 domain; Q99759; bead-based flow cytometry, Alexa488-MEK5 binding to MEKK3; actives lie on both sides; 0 = blocked by unlabeled MEK5, 100 = vehicle; binding response (% of control), % at 10 µM; hit rate 1.4% among 290,000;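 active means binding response more than 3 SD above or below the average of its plate-row segment, actives on both sides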;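 further: Alexa488 bead fluorescence after subtracting the streptavidin-only scavenger bead signal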
# UBC13 polyUb = blocks human UBC13 polyubiquitin chain formation. AID 485273. inhibition, % at 20 µM. hit rate 0.47% among 330,000. P61088. TR-FRET; in the data active means inhibition above about 45%, passing the limit was not always enough
# PREPL inh = inhibitors of human prolyl oligopeptidase-like enzyme PREPL; Q4J6C6; recombinant PREPL, fluorescence polarization activity-based probe; inhibition, % at 5.96 µM; hit rate 0.68% among 320,000; in the data active means inhibition above about 43%;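 further: 0% = enzyme with DMSO and 100% = wells lacking enzyme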
# MEKK2mut PB1 HTS = signal of MEK5 binding to mutant human MEKK2 PB1 domain; percent response, % at 10 µM; hit rate 0.35% among 290,000; bead flow cytometry, Alexa488-MEK5 binding to MEKK2 mutant; in the data active means percent response above about 24%, passing the limit was not always enough
# MEKK2wt confirm = raises or lowers MEK5 binding to wildtype human MEKK2, retest. shares compounds with MEKK3 PB1 HTS. AID 1892. binding response (% of control), % at 10 µM. bead flow cytometry, Alexa488-MEK5 binding to MEKK2 WT; actives lie on both sides. hit rate 2.4% among 5,900; in the data active means binding response below about 16% or above about 210%; inactive means in between
# MEKK2mut confirm = signal of MEK5 binding to mutant human MEKK2, retest | shares compounds with MEKK3 PB1 HTS | bead flow cytometry, Alexa488-MEK5 binding to MEKK2 mutant | percent response, % at 10 µM | hit rate 2% among 5,900 | AID 1893; in the data active means percent response mostly above about 71%, no sharp cut-off; inactive means mostly below about 38%;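 further: higher means compound restores mutant binding toward wildtype level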
# MEKK3 confirm = confirmation of inhibitors of MEK5 binding to human MEKK3 | shares compounds with MEKK3 PB1 HTS | AID 1894 | hit rate 1.8% among 5,900 | bead flow cytometry, Alexa488-MEK5 binding to MEKK3; hits give low values | binding response (% of control), % at 10 µM;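 active means binding response below 72% of control, or above a set upper limit, though filed actives all read lower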;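 further: 100% = DMSO only wells and 0% = binding blocked by excess unlabeled MEK5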
# Active calls of the source: *; x = no result given; ! = a repeat was not active; [ ] = dose if it differs, or a comment.
SMILES,MEKK2wt PB1 HTS,Apaf1 inhib,MEKK3 PB1 HTS,UBC13 polyUb,PREPL inh,MEKK2mut PB1 HTS,MEKK2wt confirm,MEKK2mut confirm,MEKK3 confirm
OC(COc1cccc2ccccc12)CN1CCCC1 (centres undefined),139*,20,103,6,14,10,133,15,103
O=C(C1CCCN(S(=O)(=O)c2ccc(F)cc2)C1)N1CCCCCC1 (centres undefined),104,1,99,8,-3,4,x,x,x
CC1CN(C(=O)c2cccc(S(=O)(=O)N3CCN(c4ccccc4)CC3)c2)CC(C)O1 (centres undefined),x,-7,x,1,-2,x,x,x,x
CN(C)S(=O)(=O)N(CCN1CCOCC1)Cc1ccccc1F,112,-6,105,-1,-4,24*,99,0,97
N#C/C(=C/c1cn(CC(=O)O)c2ccccc12)C(=O)Nc1ccccc1,41*[inhibitor],-5,100,-16,12,5,96,0,100
OC(COc1cccc2ccccc12)CN1CCN(c2ccc(Cl)cc2)CC1 (centres undefined),144*!,20,102,8,26,-2,113,8,105
O=C(CN1CCN(S(=O)(=O)c2ccccc2)CC1)Nc1ccccc1C(=O)c1ccccc1,103,15,128*,6,16,0,104,-4,99
Cc1[nH]n(-c2ccccc2)c(=O)c1-c1ccccc1,103,3,108,-1,5,9,x,x,x
O=C(CN(Cc1ccc(F)cc1)C(=O)c1ccco1)NCc1ccc(F)cc1,0.0*[inhibitor],-3,0.0*[inhibitor],-2,1,-21,104,10,109
Cc1nc(NC(=O)c2ccccc2)sc1-c1csc(NCc2ccccc2)n1,102,10,88,-5,23,-7,x,x,x
O=C(Nc1cccc(O)c1)C(Cc1ccccc1)N1C(=O)c2cccc3cccc(c23)C1=O (centres undefined),101,-12,140*,-24,0,0,98,-3,102
CCN1CCN(/C=N/c2nc(C)cs2)CC1,-2.0*[inhibitor],-35,2.0*[inhibitor],-1,2,-18,106,4,99
C#CCOCCOCCOCCNc1nc(N2CCN(C(=O)[C@H](CCC(=O)O)n3cc(C(N)CO)nn3)CC2)nc(N2CCN(C(=O)[C@H](Cc3cc4ccccc4[nH]3)n3cc(C(N)[C@H](C)CC)nn3)CC2)n1 (some centres undefined),156*,31,103,25,18,27,275*,110*,114
Oc1ccccc1-c1nc(NC2CCCC2)c2ccccc2n1,107,22,103,5,-1,3,x,x,x
CCn1c(CC(=O)Nc2ccc(OC)cc2)nnc1SCC(=O)N1CCOCC1,103,1,102,-3,11,0,x,x,x
COc1ccccc1CNC(=O)CCNS(=O)(=O)c1ccc2c(c1)CC(C)N2C(C)=O (centres undefined),106,-13,100,1,11,5,x,x,x
CC1(OC(=O)C2CCCC2)C(=O)C=C2C=C(c3ccsc3)N(Cc3ccccc3)C=C2C1=O (centres undefined),118,23,111,-40,38,2,x,x,x
NC(=O)c1ccc(NC(=O)COC(=O)C2(c3ccccc3F)CCCC2)cc1,88,13,73*[inhibitor],-5,-30,-2,100,1,103
COC(=O)CCCC1=CC2=CC(=O)C(C)(OC(=O)c3cccs3)C(=O)C2=CN1C1CC1 (centres undefined),142*,17,122,-54,7,4,100,-2,103
Cc1nc2ccccc2nc1N1CCCCC1,101,x,98,x,x,4,x,x,x
COc1ccc(C2c3ccc4ccccc4c3Oc3ncn(CCN(C)C)c(=N)c32)cc1 (centres undefined),157*,5,106,35,38,29*,124,15,105
O=S(=O)(Nc1cccnc1)c1cccs1,54,11,41*[inhibitor],-15,13,-24,111,14,106
N#CC1(NC(=O)CSc2nnc(Nc3ccccc3F)s2)CCCC1,x,5,x,-8,14,x,x,x,x
COC(=O)C1(CCSC)NC(c2ccccc2F)C2C(=O)N(c3ccc4c(c3)OCCO4)C(=O)C21 (centres undefined),96,-1,102,-12,-23,-2,x,x,x
COc1cc(C(Nc2ccc(S(=O)(=O)NCC3CCCO3)cc2)C(=O)NC(C)(C)C)cc(OC)c1OC (centres undefined),121,-15,129*,-1,10,30,102,1,99
SMILES,MEKK2wt PB1 HTS,Apaf1 inhib,MEKK3 PB1 HTS,UBC13 polyUb,PREPL inh,MEKK2mut PB1 HTS,MEKK2wt confirm,MEKK2mut confirm,MEKK3 confirm
CN(CCOc1ccc(-c2ccn(S(=O)(=O)c3cccc4ccccc34)n2)cc1)c1ccccn1,2.0*[inhibitor],0,1.0*[inhibitor],2,2,-16,100,0,105
CN(C)CCN1CCc2ccccc21,144*,16,100,18,24,11,152,38,97
CC(Sc1nnnn1C)C(=O)Nc1ncc(Cl)cc1Cl (centres undefined),x,-4,x,-2,6,x,x,x,x
CC(C)Sc1nc2[nH]ncc2c(=O)[nH]1,96,-8,90,1,1,-1,x,x,x
O=C(c1cccc(S(=O)(=O)Nc2ccc(F)cc2)c1)N1CCC1,x,2,x,0,5,x,x,x,x
CCc1ccc(OCC(=O)N/N=C(\C)c2ccc3c(c2)OCCO3)cc1,102,24,131*,-7,13,0,104,-1,103
CCN(CC)CCOC(=O)c1ccc(NC(=O)CCCN2C(=O)/C(=C\c3cccs3)SC2=S)cc1,154*,60*,102,13,21,17,147,28,93
COc1ccc(CC(=O)NNc2ncnc3c2cnn3-c2ccccc2)cc1,103,-3,136*,5,-3,0,89,-2,97
C(=C\c1nc(N2CCCC2)c2ccccc2n1)/c1ccccc1,158*,2,107,6,-5,30,153,39,111
CC1CC1C(=O)OCC(=O)Nc1ccc(Cl)cn1 (centres undefined),x,-10,x,-11,7,x,x,x,x
CCOc1cc(N2CCOCC2)c(OCC)cc1NC(=O)CN1C(=O)N(C)C2(CCCCC2)C1=O,x,1,x,-7,4,x,x,x,x
COc1ccc(C2c3ccc4ccccc4c3Oc3ncn(CCO)c(=N)c32)cc1 (centres undefined),151*,6,115,28,11,20,143,27,95
CC(C)[C@H](CO)N(Cc1cccc(F)c1)c1nc(Nc2cccc(Cl)c2)c2ncn(C(C)C)c2n1,107,15,97,-3,25,8,x,x,x
CCN(CC)c1nc(N)c([N+](=O)[O-])c(NCCO)n1,115,-4,134*,-7,-2,1,82,-7,97
CC(CCc1ccccc1)NC(=O)C(=O)NCCc1ccccc1 (centres undefined),98,5,97,8,4,0,x,x,x
COc1ccccc1C(=O)NCCC(=O)Nc1ncccc1O,101,-14,101,-2,0,2,x,x,x
